Screens as filed in PubChem BioAssay.
NR3A LBD binder: binders of NR3A ligand-binding domain, primary screen, biophysical, differential scanning fluorimetry, uHTS | hit rate 2.5% among 340,000 | AID 1259313, 2017 | NR3A LBD differential scanning fluorimetry, Tm shift; 0% = protein alone, 100% = glycine-bound protein | Tm shift relative to glycine control, % at 25 µM | Glutamate receptor ionotropic, NMDA 3A (GRIN3A) ligand-binding domain;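 active = melting temperature shift of at least 10% of the positive control shift, at one fixed dose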
Rtt109 HAT inh: inhibitors of C. albicans Rtt109/Vps75 HAT, primary screen, biochemical, ThioGlo CoA-SH fluorescence, plate reader | Histone acetyltransferase RTT109 (Candida albicans (strain SC5314 / ATCC MYA-2876)), … | purified Rtt109/Vps75, 4 h | inhibition, % at 34.9 µM | hit rate 0.16% among 330,000 | AID 540336, 2011;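 active = inhibition of at least 50% in every replicate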
Target sequence (Q5AAJ8 whole entry, looked up): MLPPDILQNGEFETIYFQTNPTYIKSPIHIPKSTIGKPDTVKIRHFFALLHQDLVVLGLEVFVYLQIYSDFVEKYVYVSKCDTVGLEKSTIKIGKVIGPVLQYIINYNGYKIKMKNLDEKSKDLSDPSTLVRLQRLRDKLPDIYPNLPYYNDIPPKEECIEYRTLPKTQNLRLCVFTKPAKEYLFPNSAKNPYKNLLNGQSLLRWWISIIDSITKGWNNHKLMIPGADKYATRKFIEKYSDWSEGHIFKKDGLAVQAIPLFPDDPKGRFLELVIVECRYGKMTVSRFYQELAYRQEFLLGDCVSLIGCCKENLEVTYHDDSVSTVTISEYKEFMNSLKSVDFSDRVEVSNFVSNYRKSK
T cell modulator: modulators of CD8 T cell-vesicle binding, primary screen, mouse 2C CD8+ T cells, flow cytometry; response (vesicle binding), % at 7 µM; 2C CD8+ T cell-vesicle binding; active compounds read low; hit rate 0.068% among 330,000;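 active = response, share of CD8 T cells binding vesicles, and their 90th percentile fluorescence all below set limits, cut at about 80% in these data, passing the limit was not always enough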;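 note: values below 100% mean blocked vesicle binding to the CD8+ T cells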
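Material: 2C TCR transgenic mouse naive CD8+ T cells, MACS-purified. Also added: QL9-charged Drosophila Ld/ICAM-1/B7-1 vesicles. Timing: binding 1.5 h at 37 °C. Measured by: high-throughput flow cytometry with anti-B7-1 and anti-CD8 staining. Read-out: percent CD8+ FL2 mean versus row control. Controls: Unloaded micro-vesicles (low), QL9 vesicles with 0.7% DMSO (high).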
GASC-1 inh: inhibitors of GASC-1 histone demethylase, primary screen, biochemical, fluorescence, DELFIA europium; GST-JMJD2C(1-420) H3K9me3 demethylation; Lysine-specific demethylase 4C (Homo sapiens), Q9H3R0; hit rate 0.069% among 330,000; AID 2099, 2009; inhibition, % at 2.35 µM;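 active = more than half of a compound's replicate wells show inhibition beyond 50%, single wells judged on their own value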;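 note: signal counts dimethyl H3K9 product captured on neutravidin plate; 0% = median of DMSO wells and 100% = 0.3 times that DMSO median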
An asterisk follows results filed as active; i = inactive; ? = inconclusive; nt = no result given. Shown are actives, neighbours in structure and some others; about 2.8% of the full set was active somewhere.

SMILES	NR3A LBD binder	Rtt109 HAT inh	T cell modulator	GASC-1 inh
COc1ccccc1N1CCN(C2CCCN(Cc3cc(F)cc(F)c3)C2)CC1 (stereo unspecified)	1	9	238	-8
CC(=O)N1CCN(c2ccc(NC(=O)c3ccc(Cl)c([N+](=O)[O-])c3)cc2)CC1	15*	3	368	5
COc1ccc2nc(NC3=NCCC3)sc2c1	2	4	122	14
COc1ccc(NC(=O)Nc2ccc(OCc3ccccc3)cc2)cn1	29*	2	202	-6
COc1ccc(C(=O)Nc2ccc(NC(=O)c3ccccc3)cc2)cc1S(=O)(=O)N1CCOCC1	32*	-25	555	1
CC1(C)CC2(CC(c3ccccc3F)c3ccc(O)c(O)c3O2)NC(=S)N1 (stereo unspecified)	7	175*	197	7
COc1ccccc1/C=C/C(=O)OCC(=O)c1cc(C)n(C)c1C	0	-9	249	-1
Cc1cc(Nc2ccc(Br)cc2)nc(-c2ccccc2O)n1	29*	0	644	-5
Fc1ccccc1-c1nc(NC2CCCC2)c2ccccc2n1	-2	5	227	-3
Cc1ccc(-n2nc3ccc(NC(=O)C(C)C)cc3n2)cc1	-5	5	216	25
COc1ccc(NC(=O)CC2C(=O)NCCN2C(=O)Nc2ccc(C(F)(F)F)cc2)cc1 (stereo unspecified)	2	8	376	4
c1ccc(-c2cc(-c3nc4ccccc4[nH]3)c3ccccc3n2)cc1	22*	10	120	-1
c1ccc2c3c([nH]c2c1)-c1[nH]ncc1CC3	30*	13	525	-5
COc1cc(C(=O)NC(=S)Nc2ccc(NC(=O)c3ccco3)cc2)cc(OC)c1OC	22*	5	305	-4
FC(F)(F)c1cccc(NC(=S)Nc2ccc(Cl)c(Cl)c2)c1	19*	-1	451	-1
CCCc1cc(=O)[nH]c(SCC(=O)Nc2cccc(S(=O)(=O)N3CCCCC3)c2)n1	1	2	583	10
O=C(O)Cn1nc(C(F)(F)F)c2c1CCCCC2	0	9	418	-292
Cc1nccc(-c2cccc(NC(=O)Nc3ccc(Cl)cc3)c2)n1	25*	-4	i	-12
CCOc1ccc(NC(=O)CN(C)C(=O)CN2C(=O)c3ccc([N+](=O)[O-])cc3C2=O)cc1OCC	2	-12	nt	nt
O=C(NNC(=O)c1cc(-c2cccc(Br)c2)nc2ccccc12)c1csc(N2CCOCC2)n1	-3	-1	663	-4
COC(=O)CN(n1cnnc1)S(=O)(=O)c1ccccc1Cl	-1	2	67*	25
Cc1cccnc1NC(=O)c1cccc(NC(=O)CC2SC(N3CCCCC3)=NC2=O)c1 (stereo unspecified)	1	14	325	-8
COc1cc(OC)cc(-c2c(C#Cc3ccsc3)c3cc(-c4cccc5[nH]cc(C=O)c45)ccc3n2C)c1	0	2	256	8
CCCCC(=O)Oc1ccccc1C1SCc2cc(C)c(C)cc2CS1	-5	-8	122	-11
COc1nc(NC2OC(CO)C(O)C(O)C2O)c(N)c(=O)[nH]1 (stereo unspecified)	4	11	nt	nt
SMILES	NR3A LBD binder	Rtt109 HAT inh	T cell modulator	GASC-1 inh
NS(=O)(=O)c1ccc(NC(=O)/C=C/c2cn(-c3ccccc3)nc2-c2cccc(Cl)c2)cc1	31*	-2	225	1
COC(=O)C(Cc1ccccc1)NC(=O)COc1ccc(C(C)(C)C)cc1 (stereo unspecified)	0	5	227	61*
O=C(CCC(=O)N1CCN(S(=O)(=O)c2ccccc2Cl)CC1)c1ccccc1	2	-7	nt	nt
COC(=O)Cc1c(C)c2ccc(OCC(=O)N3CCCC(C)C3)c(C)c2oc1=O (stereo unspecified)	-6	-2	316	4
COc1ccc(-n2nc([N+](=O)[O-])c(=NCCc3ccc(OC)c(OC)c3)n2O)cc1	23*	5	267	2
CCNC(=S)N(CCc1ccc(S(N)(=O)=O)cc1)C1CC(=O)N(c2ccccc2)C1=O (stereo unspecified)	-3	42	422	-8
CCCCn1c(N)c(N(CC(C)C)C(=O)c2ccco2)c(=O)[nH]c1=O	1	-2	171	?
CC(C)(C)NC(=O)/C(=C\C=C\c1ccccc1)NC(=O)c1ccc([N+](=O)[O-])cc1	15*	-3	245	1
Cc1ccc(S(=O)(=O)Nc2ccccc2CNc2ccc(Br)cn2)cc1	14*	15	443	3
O=C(NCc1ccco1)c1cccc(S(=O)(=O)N2CCCC2)c1	0	-4	nt	-7
CC(=O)Nc1ccc(C(=O)Nc2cc(C(F)(F)F)ccc2-n2cnc3ccccc32)cc1	-3	-11	194	-1
CCc1ccccc1NS(=O)(=O)c1ccc2[nH]cc(C(=O)NC3CCCC3)c(=O)c2c1	11*	-21	199	23
Cc1c(C(=O)Nc2ccc(OCc3ccccc3)cc2)cccc1[N+](=O)[O-]	-9	-6	452	-2
CCCCOC(=O)C1CN(c2ccccc2)N=C1C(=O)OCC (stereo unspecified)	15*	-6	283	4
CCC/C(=N\NC(=O)CNC(=O)/C=C/c1ccco1)c1ccccc1	10*	7	237	0
CN(CC(=O)Nc1ccccc1Br)C(=O)COc1ccc2ccccc2c1	1	-9	453	-4
CN(C)/C=C/C(=O)c1ccc(Cl)c([N+](=O)[O-])c1	0	3	209	-8
CC(C)N(C(=O)NC(=O)Nc1ccc(S(=O)(=O)N2CCCC2)cc1)S(C)(=O)=O	-2	4	377	43
COc1ccc(-c2ccc3c(c2)C2CC3CCN2)cc1 (stereo unspecified)	2	-6	nt	nt
COCCNC(=O)CN(c1ccc(OC)c(OC)c1)S(=O)(=O)c1ccc(C)cc1	14*	3	446	-5
Cc1cnn(C(=O)c2ccccc2Br)c1	0	nt	527	85*
O=C(Nc1cccc(-c2nc3ccccc3s2)c1)c1cccs1	12*	nt	284	-6
Cc1ccc(NC(=O)Nc2nc(-c3ccc(C)s3)cs2)cc1	24*	4	440	-4
O=C(CSc1ccc(Cl)cc1)Nc1ccc(NC(=O)c2ccco2)cc1	21*	0	430	-1
CN1CCc2cccc3c2[C@@H]1Cc1ccc(O)c(O)c1-3	1	60*	593	?
CCOc1ccc(C(=O)OCC(=O)NC2CCCC2)cc1OCC	-2	0	104	-3
COc1ccc(N2CCN(C(=O)CNC(=O)Cc3ccc(Cl)cc3)CC2)cc1	13*	4	0	-33
CC(=O)NCCC(=O)Nc1nc(-c2c[nH]c3ccccc23)cs1	5	3	nt	-23
CN1C(=O)C(O)(C2COC(C)(C)CC2=O)c2ccccc21 (stereo unspecified)	2	1	248	-6
Cc1cccc(N2CCN(CC(=O)Nc3ccccc3[N+](=O)[O-])CC2)c1C	15*	nt	414	-1
